Measured values as given in ChEMBL document CHEMBL1138232, “Optimization of naphthalimide-imidazoacridone with potent antitumor activity leading to clinical candidate (HKH40A, RTA 502)” (J Med Chem, 2007).

Columns and labels:
[1] = test system: PC-3; assay: Antitumor activity against human PC3 cells after 48 hrs; assay type: functional; conditions: PC-3, 48 h
Procedure, shortened: (§1)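 Tested in the NCI 60 human tumour cell line screen, with continuous drug exposure for 48 h. Values include LC50 derived from the screen.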

[2] = test system: SK-MEL-28; assay: Antitumor activity against human SK-MEL-28 cells after 48 hrs; assay type: functional; conditions: SK-MEL-28, 48 h; procedure, shortened: as §1
[3] = test system: OVCAR-4; assay: Antitumor activity against human OVCAR4 cells after 48 hrs; assay type: functional; conditions: OVCAR-4, 48 h; procedure, shortened: as §1
[4] = test system: HOP-92; assay: Antitumor activity against human HOP92 cells after 48 hrs; assay type: functional; conditions: HOP-92, 48 h; procedure, shortened: as §1
[5] = Antitumor activity against human NCI-H322 cells after 48 hrs; assay type: functional; conditions: NCI-H322, 48 h; procedure, shortened: as §1
[6] = test system: COLO 205; assay: Antitumor activity against human COLO205 cells after 48 hrs; assay type: functional; conditions: COLO 205, 48 h; procedure, shortened: as §1
[7] = test system: CCRF-CEM; assay: Antitumor activity against human CCRF-CEM cells after 48 hrs; assay type: functional; procedure, shortened: as §1
[8] = test system: HCT-116; assay: Growth inhibition of human HCT116 cells after 5 days by MTT assay; assay type: functional; conditions: HCT-116, 120 h
Procedure, shortened: (§2)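 MTT assay after 5 day continuous exposure. GI50, TGI and LC50 calculated from the MTT data. Means ± SD of at least three independent experiments; coefficients of variation 10-20%. Compounds used as tri(methanesulfonate) salts.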

[9] = test system: SK-MEL-2; assay: Antitumor activity against human SK-MEL-2 cells after 48 hrs; assay type: functional; conditions: SK-MEL-2, 48 h; procedure, shortened: as §1
[10] = test system: ACHN; assay: Antitumor activity against human ACHN cells after 48 hrs; assay type: functional; procedure, shortened: as §1
[11] = test system: SNB-75; assay: Antitumor activity against human SNB75 cells after 48 hrs; assay type: functional; conditions: SNB-75, 48 h
Procedure, shortened: (§3)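 NCI 60 human tumour cell line screen; 48 h continuous drug exposure. Compounds tested as tri(methanesulfonate) salts, soluble in water and dilute buffers. Dilute solutions are light-sensitive and adsorb to glass or quartz.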

[12] = test system: 786-0; assay: Antitumor activity against human 786-0 cells after 48 hrs; assay type: functional; conditions: 786-0, 48 h; procedure, shortened: as §1
[13] = test system: HT-29; assay: Growth inhibition of human HT29 cells after 5 days by MTT assay; assay type: functional; conditions: HT-29, 120 h; procedure, shortened: as §2
[14] = test system: TK-10; assay: Antitumor activity against human TK10 cells after 48 hrs; assay type: functional; conditions: TK-10, 48 h; procedure, shortened: as §3
[15] = test system: NCI-H226; assay: Antitumor activity against human NCI-H226 cells after 48 hrs; assay type: functional; conditions: NCI-H226, 48 h; procedure, shortened: as §1
[16] = test system: EKVX; assay: Antitumor activity against human EKVX cells after 48 hrs; assay type: functional; procedure, shortened: as §1
[17] = Plasma clearance in CD2F1 mouse at 20 mg/kg, iv; assay type: ADME, organism-based; parameters: dose 20 mg/kg, route intravenous
Procedure, shortened: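 Pilot pharmacokinetics in CD2F1 mice after i.v. injection. Total plasma clearance derived from plasma concentration data.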

[18] = test system: SN12C; assay: Antitumor activity against human SN12C cells after 48 hrs; assay type: functional; procedure, shortened: as §1
[19] = test system: LOX IMVI; assay: Antitumor activity against human LOX IMVI cells after 48 hrs; assay type: functional; procedure, shortened: as §1
[20] = test system: HT-29; assay: Antitumor activity against HT29 cells expressing mutated p53; assay type: functional, cell-based; conditions: Homo sapiens
Procedure, shortened: (§4)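 Compounds tested as tri(methanesulfonate) salts, soluble in water and dilute buffers. Human tumour cells carrying wild-type or mutated p53 were exposed for 5 days, and viability was read by MTT assay. GI50, TGI and LC50 were calculated from the MTT data. Values are means ± SD of at least three independent experiments, with coefficients of variation of 10–20%.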

[21] = test system: A498; assay: Antitumor activity against human A498 cells after 48 hrs; assay type: functional; conditions: A498, 48 h; procedure, shortened: as §1
[22] = test system: UACC-62; assay: Antitumor activity against human UACC62 cells after 48 hrs; assay type: functional; conditions: UACC-62, 48 h; procedure, shortened: as §3
[23] = test system: NCI-H460; assay: Antitumor activity against human NCI-H460 cells after 48 hrs; assay type: functional; conditions: NCI-H460, 48 h; procedure, shortened: as §1
[24] = test system: HCT-116; assay: Cell cycle arrest in HCT116 cells assessed as accumulation at S phase at 50 nM after 72 hrs; assay type: functional, Homo sapiens
Procedure, shortened: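 HCT116 cells exposed to 50 nM drug for 72 h, then cell-cycle distribution analysed. Sub-G1, G1, S and G2/M fractions reported as percent of cells, with untreated control cells for comparison.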

[25] = Antitumor activity against human 10.05 cells expressing mutated p53; assay type: functional, cell-based; procedure, shortened: as §4
[26] = test system: T47D; assay: Antitumor activity against human T47D cells after 48 hrs; assay type: functional; procedure, shortened: as §3
[27] = test system: RKO; assay: Antitumor activity against human RKO cells expressing wild type p53; assay type: functional; conditions: read-out: LC50 (the source's name); procedure, shortened: as §4
[28] = test system: NCI-H522; assay: Antitumor activity against human NCI-H522 cells after 48 hrs; assay type: functional; conditions: NCI-H522, 48 h; procedure, shortened: as §1
[29] = test system: SF-268; assay: Antitumor activity against human SF268 cells after 48 hrs; assay type: functional; conditions: SF-268, 48 h; procedure, shortened: as §1
[30] = test system: MCF7; assay: Antitumor activity against human MCF7 cells after 48 hrs; assay type: functional; conditions: MCF7, 48 h; procedure, shortened: as §1
[31] = test system: PC-3; assay: Antitumor activity against PC3 cells expressing mutated p53; assay type: functional, cell-based; conditions: Homo sapiens; procedure, shortened: as §4
[32] = test system: OVCAR-3; assay: Antitumor activity against human OVCAR-3 cells after 48 hrs; assay type: functional; conditions: OVCAR-3, 48 h; procedure, shortened: as §1
[33] = test system: SK-OV-3; assay: Antitumor activity against human SK-OV-3 cells after 48 hrs; assay type: functional; conditions: SK-OV-3, 48 h; procedure, shortened: as §1
[34] = test system: SW-620; assay: Antitumor activity against human SW620 cells after 48 hrs; assay type: functional; conditions: SW-620, 48 h; procedure, shortened: as §3
[35] = read-out: Log LC50 (the source's name) (converted)

For `COc1ccc2c(c1)c(=O)c1c(NCCCN3CCN(CCCN4C(=O)c5cccc6cc([N+](=O)[O-])cc(c56)C4=O)CC3)ccc3ncn2c31.CS(=O)(=O)O`, the GI50 [1] was 3.09 nM, the CC50 [1, 35] was > 1000 nM and the TGI ([1]; read-out: Log TGI (converted)) was 339 nM. For the same molecule, the GI50 [2] was 5.5 nM, the CC50 [2, 35] was > 1000 nM and the TGI ([2]; read-out: Log TGI (converted)) was 933 nM. For the same molecule, the GI50 [3] was 4.9 nM, the CC50 [3, 35] was > 1000 nM and the TGI ([3]; read-out: Log TGI (converted)) was 87.1 nM. The GI50 [4] was 5.13 nM, the CC50 [4, 35] was > 1000 nM and the TGI ([4]; read-out: Log TGI (converted)) was 63.1 nM. The GI50 [5] was 5.89 nM, the CC50 [5, 35] was > 1000 nM and the TGI ([5]; read-out: Log TGI (converted)) was 309 nM. The GI50 [6] was 6.31 nM, the CC50 [6, 35] was > 1000 nM and the TGI ([6]; read-out: Log TGI (converted)) was > 1000 nM. The GI50 [7] was 4.07 nM, the CC50 [7, 35] was > 1000 nM and the TGI ([7]; read-out: Log TGI (converted)) was 97.7 nM. The GI50 [8] was 1 nM, the LC50 [8] was 30 nM and the GI50 [9] was 27.5 nM. The CC50 [9, 35] was > 1000 nM, the TGI ([9]; read-out: Log TGI (converted)) was > 1000 nM and the GI50 [10] was 0.407 nM. The CC50 [10, 35] was > 1000 nM, the TGI ([10]; read-out: Log TGI (converted)) was 63.1 nM and the GI50 [11] was 6.76 nM. For the same molecule, the CC50 [11, 35] was > 1000 nM, the TGI ([11]; read-out: Log TGI (converted)) was 214 nM and the GI50 [12] was 5.25 nM. The CC50 [12, 35] was > 1000 nM, the TGI ([12]; read-out: Log TGI (converted)) was > 1000 nM and the GI50 [13] was 1 nM. The CC50 ([13]; read-out: LC50 (the source's name)) was 80 nM, the GI50 [14] was 13.5 nM and the CC50 [14, 35] was > 1000 nM. The TGI ([14]; read-out: Log TGI (converted)) was > 1000 nM, the GI50 [15] was 1.32 nM and the CC50 [15, 35] was > 1000 nM. The TGI ([15]; read-out: Log TGI (converted)) was 32.4 nM, the GI50 [16] was 3.31 nM and the CC50 [16, 35] was > 1000 nM. It also gave a TGI ([16]; read-out: Log TGI (converted)) of 58.9 nM, a clearance [17] of 238 mL/min/kg and a GI50 [18] of 2.51 nM. For the same molecule, the CC50 [18, 35] was > 1000 nM, the TGI ([18]; read-out: Log TGI (converted)) was > 1000 nM and the GI50 [19] was 1.86 nM. For the same molecule, the CC50 [19, 35] was > 1000 nM, the TGI ([19]; read-out: Log TGI (converted)) was 77.6 nM and the IC50 [20] was 80 nM. The GI50 [21] was 6.61 nM, the CC50 [21, 35] was > 1000 nM and the TGI ([21]; read-out: Log TGI (converted)) was 331 nM. For the same molecule, the GI50 [22] was 3.31 nM, the CC50 [22, 35] was > 1000 nM and the TGI ([22]; read-out: Log TGI (converted)) was 55 nM. The GI50 [23] was 2.57 nM, the CC50 [23, 35] was > 1000 nM and the TGI ([23]; read-out: Log TGI (converted)) was > 1000 nM. The Activity [24] was 2.3%, the IC50 [25] was 90 nM and the GI50 [26] was 8.71 nM. The CC50 [26, 35] was > 1000 nM, the TGI ([26]; read-out: Log TGI (converted)) was > 1000 nM and the CC50 [27] was 25 nM. The GI50 [28] was 4.17 nM, the CC50 [28, 35] was > 1000 nM and the TGI ([28]; read-out: Log TGI (converted)) was 151 nM. The GI50 [29] was 10.2 nM, the CC50 [29, 35] was > 1000 nM and the TGI ([29]; read-out: Log TGI (converted)) was > 1000 nM. For the same molecule, the GI50 [30] was 4.68 nM, the CC50 [30, 35] was > 1000 nM and the TGI ([30]; read-out: Log TGI (converted)) was > 1000 nM. For the same molecule, the IC50 [31] was 45 nM, the GI50 [32] was 50.1 nM and the CC50 [32, 35] was > 1000 nM. The TGI ([32]; read-out: Log TGI (converted)) was > 1000 nM, the GI50 [33] was 151 nM and the CC50 [33, 35] was > 1000 nM. The TGI ([33]; read-out: Log TGI (converted)) was > 1000 nM, the GI50 [34] was 0.676 nM and the CC50 [34, 35] was > 1000 nM. For the same molecule, the TGI ([34]; read-out: Log TGI (converted)) was > 1000 nM.
